Hits are enriched below; roughly 2.5% of the tested compounds scored in any of these assays.
dFosB act – activators of delta FosB homodimer, primary screen, biochemical, fluorescence polarization, TAMRA-CDK5 oligo, single point | Protein FosB (Mus musculus), P13346 | purified delta FosB; percent of positive-control signal above neutral wells | activation, % at 25 µM | actives 0.99% (n = 340,000) | AID 493131, 2011;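 active means mean activation above about 17%, with every replicate also reaching it, limit read from the data, passing the limit was not always enough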
VIM-2 inhibitor – VIM-2 metallo-beta-lactamase inhibitors, primary screen, biochemical, epi-absorbance readout, Pseudomonas aeruginosa enzyme; purified VIM-2, nitrocefin hydrolysis, epi-absorbance fluorescence; inhibition, % at 5.6 µM; actives 0.89% (n = 290,000);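 active means inhibition above the mean of all tested compounds plus 3 SD, cutoff set per screening run, cut at about 7.5% in these data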;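 further: red hydrolysis product quenches plate fluorescence so inhibitors raise well fluorescence; 0% = enzyme with DMSO and 100% = DMSO without enzyme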
m5-HT2A agonist – mouse Htr2a agonists via beta-arrestin recruitment, primary screen, cell-based, luminescence. 5-hydroxytryptamine receptor 2A (Mus musculus), P35363. CHO-K1 mHTR2A beta-arrestin complementation; percent of 30 µM serotonin response. activation, % at 7.6 µM. actives 0.66% (n = 360,000). AID 624169, 2012;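 active means activation above a run cutoff, the mean activation of all tested compounds plus 3 SD, cut at about 14% in these data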;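 further: 0% = plate median of compound wells and 100% = 30 µM serotonin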
Target sequence (P35363 whole entry, looked up): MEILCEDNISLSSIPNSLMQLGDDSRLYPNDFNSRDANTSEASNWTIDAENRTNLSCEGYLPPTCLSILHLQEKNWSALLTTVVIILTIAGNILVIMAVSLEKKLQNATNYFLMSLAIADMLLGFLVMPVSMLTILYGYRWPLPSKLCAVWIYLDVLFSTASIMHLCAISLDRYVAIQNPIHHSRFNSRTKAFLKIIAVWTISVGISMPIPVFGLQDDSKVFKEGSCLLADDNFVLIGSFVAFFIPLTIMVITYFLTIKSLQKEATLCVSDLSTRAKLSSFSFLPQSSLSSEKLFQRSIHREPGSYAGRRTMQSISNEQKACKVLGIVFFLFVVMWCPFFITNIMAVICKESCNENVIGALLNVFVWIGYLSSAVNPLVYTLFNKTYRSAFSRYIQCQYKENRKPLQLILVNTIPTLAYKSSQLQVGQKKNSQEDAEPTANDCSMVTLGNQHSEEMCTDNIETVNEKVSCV
IMP-1 inhibitor – IMP-1 metallo-beta-lactamase inhibitors, primary screen, biochemical, epi-absorbance readout, Pseudomonas aeruginosa enzyme | metallo-beta-lactamase IMP-1 (Pseudomonas aeruginosa) | purified IMP-1, nitrocefin hydrolysis, epi-absorbance fluorescence | inhibition, % at 5.6 µM | actives 0.45% (n = 290,000) | AID 1556, 2009;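 active means inhibition above the mean plus 3 SD of all compounds in the same screening run, cut at about 4.5% in these data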;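 further: 0% = IMP-1 with DMSO and 100% = DMSO wells lacking enzyme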
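System – purified recombinant IMP-1 beta-lactamase · Input – IMP-1 dispensed at 0.2 nM · Timing – 15 min preincubation plus 25 min reaction at 25 °C · Signal – Epi-absorbance fluorescence, 480 nm excitation, 530 nm emission · Measure – percent IMP-1 inhibition derived from blank-referenced optical density · Controls – Enzyme-plus-DMSO low control, enzyme-free DMSO high control · Replication – singlicate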
OPRM1 ag – OPRM1 agonists via beta-arrestin recruitment, confirmation, counter-screen for mouse HTR2A agonist project, cell-based, luminescence, single concentration; shares compounds with m5-HT2A agonist; actives 5.3% (n = 2,300); activation, % at 9.3 µM; U2OS OPRM1 beta-arrestin PathHunter; DMSO 0%, DAMGO 9.3 µM 100%;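 active means mean activation above the mean of DMSO-only wells plus 3 SD, cut at about 0.5% in these data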
HTR2A ag conf – mouse HTR2A agonists, beta-arrestin recruitment, confirmation, cell-based, luminescence, CHO-K1 PathHunter, triplicate. shares compounds with m5-HT2A agonist. DMSO 0%, 30 µM serotonin 100%. activation, % at 7.6 µM. actives 19% (n = 2,300). AID 624381, 2012;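 active means mean activation across triplicates above the hit threshold derived in the original primary screen, cut at about 15% in these data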
* = called active by the depositor; x = no result shown.

SMILES | dFosB act | VIM-2 inhibitor | m5-HT2A agonist | IMP-1 inhibitor | OPRM1 ag | HTR2A ag conf
COc1ccc(C)cc1NC(=O)CCN1CCN(c2ccccc2F)CC1 | -0.4 | -1.8 | 18.0* | -2.2 | -0.5 | 57.2*
CCOCCCNC(=O)C1(O)c2cc(Br)ccc2NC(=O)N1c1ccc(CC)cc1 (stereo not drawn) | -4.7 | 0.6 | 17.5* | -1.2 | -0.3 | -1.4
CN1OC[C@@H]2CN(Cc3cc(Cl)cc(Cl)c3)[C@H](c3cccc(Br)c3)C[C@@H]21 | 0.2 | x | -2.0 | x | x | x
Cc1cc([N+](=O)[O-])c2[nH]c(C(=O)N/N=C/c3ccccc3C(=O)O)c(-c3ccccc3)c2c1 | -13.1 | -0.6 | 17.6* | -1.9 | -0.7 | -2.0
COc1ccc(Br)cc1CNC(=O)CCNC(=O)Cn1ccc2ccccc2c1=O | 10.7 | -0.1 | 4.5 | 0.0 | x | x
C#CCOC(=O)CCCC(=O)Nc1ccccc1OC | 7.6 | -0.5 | 18.2* | -3.0 | -0.2 | -0.2
Cn1c(=O)c2[nH]c(Cc3ccsc3)nc2n(C)c1=O | -7.5 | x | 1.8 | x | x | x
O=C(c1ccc(CS(=O)c2cccc(Cl)c2)o1)N1CCOCC1 (stereo not drawn) | -3.2 | -3.1 | 17.7* | -0.3 | -0.7 | -1.7
Cc1cc(C)n2c(Nc3ccc4c(c3)OCCO4)c(-c3ccccn3)nc2n1 | x | x | 0.3 | x | x | x
CC(C)C[C@H]1C(=O)N2CCC[C@H]2[C@]2(O)O[C@](NC(=O)C3C=C4c5cccc6[nH]c(Br)c(c56)C[C@H]4N(C)C3)(C(C)C)C(=O)N12 (stereo partly drawn) | -17.1 | x | 47.6* | x | -0.1 | 174.3*
CC(C)(C)c1csc(NC(=O)c2c(F)c(F)c(F)c(F)c2F)n1 | -4.5 | -1.5 | 17.5* | -2.5 | 0.0 | 15.2*
COc1cccc(C2N(c3cccc(Cl)c3)C(=O)C3CCCN32)c1OC (stereo not drawn) | 0.6 | -5.0 | 17.5* | -4.6 | -0.7 | 1.2
CC(C)(C)Nc1nc2nonc2nc1NC(C)(C)C | -12.9 | -0.5 | 35.5* | 3.5 | -0.3 | 20.0*
CCOc1ccccc1N(C)C(=O)c1cc2c(=O)n(CC)c3ccccc3c2s1 | -27.4 | -1.5 | 1.1 | -0.9 | x | x
Cc1ccnc(NC(=O)Cc2ccc([N+](=O)[O-])cc2)c1 | 3.0 | -4.2 | -1.0 | -4.5 | x | x
CC(C)C[C@H](NC(=O)c1[nH]cnc1C(=O)Nc1ccccc1)C(=O)OC(C)(C)C | -10.6 | x | 16.4* | x | -0.3 | -6.0
O=C(/C=C/c1cccc(Cl)c1)OCc1cn2cc(Cl)ccc2n1 | 3.1 | -3.6 | 6.7 | -4.0 | x | x
CC(C)(C)n1nnnc1C(c1cc2ccccc2o1)N1CCCCC1 (stereo not drawn) | x | x | -4.7 | x | x | x
CN1C(=O)[C@@](O)(c2cn(C)c3ccccc23)c2cc(F)ccc21 | x | x | 3.0 | x | x | x
O=C(O)c1ccc(NS(=O)(=O)c2ccc(C(=O)Nc3ccccc3)cc2)cc1 | 5.0 | -2.6 | -3.9 | -3.6 | x | x
CC1CCCCN1C(=O)C(=O)c1cn(CC(=O)N2CCCC2)c2ccccc12 (stereo not drawn) | -7.7 | -1.4 | -2.4 | -0.1 | x | x
COc1ccccc1NS(=O)(=O)c1cccc(C(=O)NCC(c2cccs2)N(C)C)c1 (stereo not drawn) | 0.6 | x | -7.7 | x | x | x
Cc1ccc(NC(=S)N2CCN(S(=O)(=O)c3ccccc3)CC2)cc1C | -9.9 | -1.6 | 2.6 | -3.5 | x | x
COc1ccc(OC)c(CN2CCN(C(=O)c3ccco3)CC2)c1 | -6.2 | -3.0 | 16.4* | -2.1 | 1.2* | 33.8*
CCC(=O)N1CCCC(C)(C(=O)Nc2ccc(OC)c(F)c2)C1 (stereo not drawn) | x | x | -1.8 | x | x | x
CCCCc1c(C)nn(-c2nnc3c4ccccc4n(CC)c3n2)c1C | -8.4 | -3.0 | 14.6* | -4.5 | 0.4 | 4.7
